Assay [1] can be described thus: Binding affinity to CB receptor in rat brain membranes. The format is cell membranes. The essentials:
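Radioligand competition binding at rat CB1, displacing [3H]CP55,940.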

The nature of assay [2]: Selectivity ratio of Ki for rat cannabinoid CB1 receptor to Ki for human cannabinoid CB2 receptor.
Another assay deals with Cannabinoid receptor 1 (Rattus norvegicus, UniProt P20272). The assay can be described thus: Displacement of [3H]CP55940 from rat cannabinoid CB1 receptor. On the technique in general: Displacement assays read how much labelled ligand stays bound in the presence of the test substance.
Cannabinoid receptor 1, sequence (P20272 whole entry): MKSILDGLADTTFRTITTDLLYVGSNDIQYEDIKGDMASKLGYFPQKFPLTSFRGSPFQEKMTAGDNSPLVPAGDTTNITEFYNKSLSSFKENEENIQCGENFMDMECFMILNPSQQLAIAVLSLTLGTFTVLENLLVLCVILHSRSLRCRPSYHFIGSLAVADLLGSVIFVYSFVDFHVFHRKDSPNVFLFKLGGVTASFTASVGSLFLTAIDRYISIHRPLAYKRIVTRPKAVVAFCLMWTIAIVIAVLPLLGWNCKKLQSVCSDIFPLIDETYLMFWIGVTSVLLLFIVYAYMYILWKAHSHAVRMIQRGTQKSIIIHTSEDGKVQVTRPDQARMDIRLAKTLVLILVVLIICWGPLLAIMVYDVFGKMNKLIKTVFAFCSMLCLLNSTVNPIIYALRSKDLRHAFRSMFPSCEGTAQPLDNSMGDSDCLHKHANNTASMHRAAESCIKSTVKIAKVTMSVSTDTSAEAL
Assay [3] concerns the target Cannabinoid receptor 2 (Mus musculus, UniProt P47936). Put plainly: Displacement of [3H]CP55940 from mouse cannabinoid CB2 receptor.
Assay [4] deals with Cannabinoid receptor 2 (Homo sapiens, UniProt P34972). The assay can be described thus: Displacement of [3H]CP55940 from human cannabinoid CB2 receptor.
Cannabinoid receptor 2 (Homo sapiens, UniProt P34972), sequence (P34972 whole entry): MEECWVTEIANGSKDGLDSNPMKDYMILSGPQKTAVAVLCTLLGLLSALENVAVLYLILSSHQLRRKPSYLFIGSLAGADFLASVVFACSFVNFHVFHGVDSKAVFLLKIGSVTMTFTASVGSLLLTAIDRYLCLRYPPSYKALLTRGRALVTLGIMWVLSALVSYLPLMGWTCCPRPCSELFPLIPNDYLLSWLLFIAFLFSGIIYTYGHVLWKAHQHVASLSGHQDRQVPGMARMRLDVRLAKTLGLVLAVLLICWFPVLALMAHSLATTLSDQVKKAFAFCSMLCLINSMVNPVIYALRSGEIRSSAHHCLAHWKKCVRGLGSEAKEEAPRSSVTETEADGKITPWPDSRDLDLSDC

By Ki is commonly meant the dissociation constant of the complex between target and ligand, obtained from inhibition or displacement. A lower Ki goes with higher affinity.

Cannabinoid receptor 2 (Mus musculus, UniProt P47936), sequence (P47936 whole entry): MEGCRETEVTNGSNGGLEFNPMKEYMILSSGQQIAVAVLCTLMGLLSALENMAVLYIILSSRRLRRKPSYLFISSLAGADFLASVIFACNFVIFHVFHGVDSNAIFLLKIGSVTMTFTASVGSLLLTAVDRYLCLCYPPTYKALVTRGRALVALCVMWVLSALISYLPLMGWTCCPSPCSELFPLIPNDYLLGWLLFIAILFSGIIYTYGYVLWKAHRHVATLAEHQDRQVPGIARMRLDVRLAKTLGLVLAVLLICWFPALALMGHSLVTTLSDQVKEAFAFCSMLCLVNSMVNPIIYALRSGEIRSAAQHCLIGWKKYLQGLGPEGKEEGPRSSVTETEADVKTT

In assay [1], `O=S(=O)(CCCC(F)(F)F)Oc1cccc(Oc2cccc3c2C[C@H](CO)C3)c1` returned a Ki of 0.00046 µM.
With `N#Cc1c(C(F)(F)F)ccc2c1Oc1c(cccc1OS(=O)(=O)CCCC(F)(F)F)C2`, in assay [2], the Ratio Ki stood at 12.4. Moreover, the figures for the Ki on Cannabinoid receptor 1, at Cannabinoid receptor 2 [3] and at Cannabinoid receptor 2 [4] were 14.4 µM, 1.13 µM and 1.16 µM, respectively.
For `N#Cc1c(Oc2cccc(OS(=O)(=O)CCCC(F)(F)F)c2)cccc1C(F)(F)F`, the Ratio Ki in assay [2] came out at 1.21.
Consider `N#Cc1c(C(F)(F)F)ccc2c1oc1cc(OS(=O)(=O)CCCC(F)(F)F)ccc12`, for which the Ratio Ki in assay [2] is 3.35. The Ki at Cannabinoid receptor 1 came to 1.06 µM; on Cannabinoid receptor 2 [3], 0.339 µM; on Cannabinoid receptor 2 [4], 0.317 µM.
Turning to `N#Cc1c(C(F)(F)F)ccc2c1oc1ccc(OS(=O)(=O)CCCC(F)(F)F)cc12`, in assay [2], the Ratio Ki came to 0.76. The Ki on Cannabinoid receptor 1 came to 2.53 µM; on Cannabinoid receptor 2 [3], 1.71 µM; at Cannabinoid receptor 2 [4] it was 3.29 µM.
On the same counts, the results for `N#Cc1c(C(F)(F)F)ccc2c1oc1c(OS(=O)(=O)CCCC(F)(F)F)cccc12` are 9, 2.28 µM, 0.41 µM and 0.253 µM.
For `N#Cc1c(C(F)(F)F)ccc2c1oc1cccc(OS(=O)(=O)CCCC(F)(F)F)c12`, in assay [2], the Ratio Ki is 1.05. For the same molecule, the Ki on Cannabinoid receptor 1 worked out at 1.9 µM; on Cannabinoid receptor 2 [3], 0.676 µM; at Cannabinoid receptor 2 [4], 1.81 µM.
